Screens from PubChem.
EBI2 block – blocks human EBI2 receptor beta-arrestin signaling; EBI2 beta-arrestin recruitment, luminescence, 7a,25-OHC stimulated; inhibition, % at 5 µM; hit rate 0.81% among 360,000; in the data active = inhibition above about 38%;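 note: enzyme fragment complementation signal reports receptor beta-arrestin coupling in cells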
Target sequence (P32249 whole entry, looked up, the tested form may be a part): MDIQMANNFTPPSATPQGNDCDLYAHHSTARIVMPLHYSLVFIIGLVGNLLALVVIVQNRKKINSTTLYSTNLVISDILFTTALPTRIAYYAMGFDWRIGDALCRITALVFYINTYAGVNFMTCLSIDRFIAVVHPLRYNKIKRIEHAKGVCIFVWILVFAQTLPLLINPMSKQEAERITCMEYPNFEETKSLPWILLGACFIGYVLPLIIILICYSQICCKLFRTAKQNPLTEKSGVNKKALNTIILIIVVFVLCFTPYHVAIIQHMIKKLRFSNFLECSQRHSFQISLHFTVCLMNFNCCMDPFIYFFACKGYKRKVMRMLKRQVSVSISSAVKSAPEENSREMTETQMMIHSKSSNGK
APJ antagonist – blocks the human apelin receptor APJ. inhibition, % at 20 µM. hit rate 0.32% among 330,000. AID 2521. CHO-K1 APJ beta-arrestin complementation, luminescence. P35414;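 active = inhibition above about 40% at 20 µM, limit read from the data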;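 note: cells challenged with 10 nM apelin-13 agonist together with compound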
Target sequence (P35414 whole entry, looked up): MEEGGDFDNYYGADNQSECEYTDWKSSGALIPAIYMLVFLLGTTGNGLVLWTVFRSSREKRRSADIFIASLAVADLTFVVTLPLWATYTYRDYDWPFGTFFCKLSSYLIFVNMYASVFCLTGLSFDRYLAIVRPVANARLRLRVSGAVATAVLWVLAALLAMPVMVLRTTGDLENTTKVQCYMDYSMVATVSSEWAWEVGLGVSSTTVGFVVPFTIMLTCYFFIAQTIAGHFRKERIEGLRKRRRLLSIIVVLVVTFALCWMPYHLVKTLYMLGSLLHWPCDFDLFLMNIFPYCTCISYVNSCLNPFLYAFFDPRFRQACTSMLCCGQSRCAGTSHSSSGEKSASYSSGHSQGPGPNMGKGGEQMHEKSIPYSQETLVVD
CCR6 antag – blocks CCL20-driven beta-arrestin recruitment at human CCR6; CHO-K1 CCR6 PathHunter beta-arrestin, luminescence, CCL20-stimulated; P51684; inhibition, % at 20 µM; AID 493098; hit rate 0.49% among 340,000;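 active = compounds whose inhibition of the agonist-driven luminescence signal at 20 µM reaches about 50%, limit read from the data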;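 note: cells stimulated with CCL20 at 14 nM final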
CXCR6 block – blocks human CXCR6 beta-arrestin recruitment; CHO-K1 PathHunter CXCR6 beta-arrestin, luminescence; O00574; inhibition, % at 20 µM; hit rate 0.36% among 360,000; in the data active = inhibition above about 34%, passing the limit was not always enough;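 note: antagonist mode with CXCL16 agonist at 10 nM final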
APJ ag – agonists of human APJ apelin receptor | P35414 | CHO-K1 APJ PathHunter beta-arrestin, luminescence; 0% DMSO wells, 100% apelin | activation, % at 20 µM | hit rate 0.11% among 330,000;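 active = activation more than six SD over the plate average, tested at 20 µM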
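Material: engineered CHO-K1 APJ arrestin reporter cells; amount: 1000 CHO-K1 reporter cells seeded per well; incubation: compound stimulation 90 min at 25 °C, detection 60 min; signal: luminescent beta-gal fragment complementation, chemiluminescent substrate; read-out basis: APJ agonist activity; controls: DMSO-only wells as negative, 10 nM Apelin-13 as positive control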
Each line names hits and unclear results; the compound was inactive in the other large screens. Shown are actives, neighbours in structure and some others; about 1.5% of the full set was active somewhere.

O=C(Nc1cccc(S(=O)(=O)NC2=NCCC2)c1)c1cn(-c2ccccc2)nc1-c1ccc(F)cc1	none
O=C(N/N=C/c1cc(Br)cc(Br)c1O)c1cccc(N2CCCC2=O)c1	CCR6 antag 54
CCCc1cc(C(=O)N2CCCN(C)CC2)cs1	none
O=C1OCC(CO)(CO)N=C1NNc1ccccc1[N+](=O)[O-]	none
CC(C)(C)CC(C)(C)c1ccc(O)c(CN2CCN(CCC#N)CC2)c1	none
CCCCC(=O)N(C)c1c(CC)nc2c(OCCOc3ccccc3)cccn12	none (no result: APJ antagonist, CCR6 antag, APJ ag)
Cc1ccc(NC(=O)C2(C)CCN2C(=O)CC(c2ccccc2)c2ccccc2)cc1 (stereo not drawn)	none (no result: APJ antagonist, CCR6 antag, APJ ag)
O=[N+]([O-])c1ccc(O)c(/C=N/NC2=NS(=O)(=O)c3ccccc32)c1	none
O=C(CC1C(=O)NCCN1CCCc1ccccc1)NCCc1ccccc1Cl (stereo not drawn)	none
CCC(/C=C1\Oc2ccc(OC)cc2N1C)=C\c1sc2ccccc2[n+]1CCCS(=O)(=O)[O-]	none (no result: APJ antagonist, APJ ag)
Nc1ccccc1Sc1nc2ccccc2[nH]1	EBI2 block 64
O=C(Nc1ccccc1SC(=O)c1ccccc1)c1ccccc1	none (no result: APJ antagonist, CCR6 antag, APJ ag)
O=C(/C=C/c1ccccc1)NNc1ccc(Cl)cc1	APJ antagonist 62
NS(=O)(=O)c1ccc(N=Nc2c(-c3ccccc3)[nH]n(-c3nc(-c4ccccc4)cs3)c2=O)cc1	CXCR6 block 44
CN(C)c1ccc(/C=C/c2cccc[n+]2[O-])cc1	none
O=C1CCC(C2CCc3cc(O)ccc3C2)C1 (stereo not drawn)	none (no result: APJ antagonist, APJ ag)
CC(=O)NN1C(=O)/C(=C\c2ccc(O)cc2)SC1=S	none
CC1OC(COCc2ccccc2)Cc2[nH][nH]c(=O)c21 (stereo not drawn)	none (no result: APJ antagonist, CCR6 antag, APJ ag)
COc1ccccc1/C=C/C(=O)/C=C/c1ccccc1O	EBI2 block 44 (no result: APJ antagonist, APJ ag)
Cc1cccc(C)c1NC(=O)C1c2ccccc2OCC(=O)N1Cc1ccc2c(c1)OCO2 (stereo not drawn)	none (no result: APJ antagonist, CCR6 antag, APJ ag)
CC(=O)Nc1sc(N/N=C\c2ccccc2F)nc1-c1cccs1	CCR6 antag 50
COc1ccccc1N=Nc1ccc(O)c2ncccc12	CCR6 antag 54
COc1ccc(S(=O)(=O)Nc2ccccn2)cc1	none
COc1cc(N2C(=O)C=CC2=O)c(OC)cc1Cl	CXCR6 block 75 (no result: CCR6 antag)
Cc1ccc(C(=O)NC(=S)Nc2cccc3c(C)cc(C)nc23)cc1	CCR6 antag 51
O=C(c1ccccc1)N1CCN(c2ccc([N+](=O)[O-])c(N3CCOCC3)c2)CC1	none
CC1=NN(C(=O)c2ccccc2)C(O)(c2ccc(Br)cc2)C1 (stereo not drawn)	CCR6 antag 55
CN(C)c1nc(=NCc2ccco2)ss1	CCR6 antag 104, CXCR6 block 100 (no result: APJ antagonist, APJ ag)
CC(Oc1ccccc1)C(=O)N1CCC2(CC1)Oc1ccc(F)cc1C(=O)C21CC(c2ccccc2)=NO1 (stereo not drawn)	EBI2 block 50
Cc1ccc(C(=O)c2c(C)oc3c2C(=O)C(=O)c2ccccc2-3)cc1	CCR6 antag 72, APJ ag 14
O=C(Nc1ccc(F)cc1)c1csc(Cc2ccccc2)n1	none
COc1ccc(CCNC(=O)C2CCN(C(=O)c3ccccc3)CC2)cc1	CCR6 antag 57 (no result: EBI2 block, CXCR6 block)
O=C(NC(=S)Nc1ccccc1Cl)c1cncc(Br)c1	CCR6 antag 52
CN(C)c1nc(=NCc2cccs2)ss1	CCR6 antag 111, CXCR6 block 92 (no result: APJ antagonist, APJ ag)
CCOc1ccc2nc(NC(=O)c3ccccn3)sc2c1	EBI2 block 60, APJ antagonist 79, CCR6 antag 79, CXCR6 block 58
CCc1nc2ccc(C(=O)Nc3cccc(OCC(=O)N(C)C)c3)cn2c1N(C)Cc1ccc(OC)cc1	none (no result: APJ antagonist, CCR6 antag, APJ ag)
C[C@H](NC(=O)C1CCN(S(=O)(=O)c2ccccc2)CC1)C(=O)NCc1ccc(Cl)cc1Cl	none
Cc1ccc(-c2csc(N3C(=N)SCC3=O)n2)cc1	none (no result: EBI2 block, CXCR6 block)
COc1cc(/C=C/C(=O)OCC(=O)NC2CCCCCCC2)ccc1O	none
COc1ccc(NC(=O)/C(Cl)=C(/Cl)S(=O)(=O)Cc2ccc(C)cc2)cn1	EBI2 block 70, CCR6 antag 57, CXCR6 block 48 (no result: APJ antagonist, APJ ag)
Brc1ccc(N/N=C(/N=Nc2nn[nH]n2)c2ccccc2)cc1	CCR6 antag 52
CC(=O)Nc1ccc(S(=O)(=O)Nc2cccc3cccnc23)cc1	none
O=C(/C(=C/c1ccc(Cl)cc1)c1nc2ccccc2[nH]1)c1ccccc1	EBI2 block 50
OC(c1ccc(F)cc1)(C1CCCCC1)C(CN1CCOCC1)c1ccccc1 (stereo not drawn)	none
CCCC(=O)N1CCN(c2ccc([N+](=O)[O-])cc2Cl)CC1	none
CCCCCCCCSC1=CC(=O)C(OC)=C(OC)C1=O	CXCR6 block 39 (no result: APJ antagonist, CCR6 antag, APJ ag)
NC(=S)N/N=C/c1ccc(C(F)(F)F)cc1	none
O=C(Cc1ccccc1)OCC(=O)c1cccc([N+](=O)[O-])c1	none
COP(=O)(OC)C(NC(=O)Nc1ccccc1)c1ccccc1 (stereo not drawn)	none
CN(C)c1ccc(/C=C/c2ccc3c4ccccc4ccc3[n+]2-c2ccccc2)cc1	EBI2 block 45, CCR6 antag 83, CXCR6 block 62 (no result: APJ antagonist, APJ ag)
COc1cc(N/N=C(\C)c2ccc(O)c(C)c2)nc(-c2ccccc2)n1	EBI2 block 57
COc1ccc(/C=C/C(=O)OCC(=O)NC2CCCC2)cc1	none
COc1ccc(C(=O)Nc2nc3ccccc3s2)c(OC)c1	EBI2 block 50
COc1ccc(OC)c(NC(=O)COC(=O)c2ccc(OC)c(S(=O)(=O)N3CCOCC3)c2)c1	none
COc1ccc(CCNC(=O)C2CCC(C(C)(C)C)CC2)cc1OC (stereo not drawn)	none
COc1ccc(S(=O)(=O)Nc2ccccc2-c2nc3ccccc3[nH]c2=O)cc1	none
COc1ccc(C(=O)CNc2ccc(C)cc2C)cc1	CCR6 antag 79, CXCR6 block 43
C#CCOCCOCCOCCNc1nc(N2CCN(C(=O)CCCCCCCCCCNC(=O)[C@H]([C@@H](C)CC)n3cc(CCCCN=C(N)N)nn3)CC2)nc(N2CCN(C(=O)CCCCCCCCCCNC(=O)[C@H](CCCCN)n3cc(C[C@@H](C)CC)nn3)CC2)n1	APJ ag 59 (no result: EBI2 block, CCR6 antag, CXCR6 block)
Cc1ccc(NC(=O)COc2ccc(/C(N)=N/O)cc2)cc1C	none
CCN(CC)C(=O)CSc1ccccc1N	none
Cc1ccc([C@@H]2CC(=O)[C@@H]3CN(S(=O)(=O)c4ccc(C)cc4)[C@H](c4ccccc4)C[C@@H]3N2S(=O)(=O)c2ccc(C)cc2)cc1	none (no result: APJ antagonist, CCR6 antag, APJ ag)
C[C@@H]1CN([C@@H](C)CO)C(=O)c2cc(NS(C)(=O)=O)ccc2O[C@@H]1CN(C)S(=O)(=O)c1ccccc1	none
